The text below walks through data of the array DNA melting data of Ke et al. (doi:10.1101/2024.01.08.574731).

Data set [1] can be described thus: folding enthalpy; higher = less favourable; fluorescence melt of hairpins on a sequencing array, two-state fit. To be noted: sodium 0.088 M. The essentials:
(§1)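 Cy3 fluorescence of library hairpins on a sequenced MiSeq flow cell, with annealed Cy3 and quencher oligos, was imaged in 50 mM Na-HEPES pH 8.0, 25 mM NaCl in 2.5 °C steps up to 60 °C. Signals were normalised to pre-quench Cy3 and to control variants. Melting temperature and folding enthalpy came from bootstrapped two-state fits, inverse-variance combined over four replicates. Fitted temperatures were raised by 9.35 °C to match UV melts.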

Data set [2] in a line: melting temperature; fluorescence melt of hairpins on a sequencing array, two-state fit, raised by 9.35 °C to match UV melts. To be noted: sodium 0.088 M. The gist of the method:
as §1

For GGATGGCGAAAGCCTCC (((.(((....)))))), in data set [1], the folding enthalpy was -18.6 kcal/mol. The Tm in data set [2] is 55.6 °C.

Consider GGATGGGGAAACCCGTTC (.(.(((....))).).), for which the folding enthalpy in data set [1] is -16.5 kcal/mol. In addition, the Tm in data set [2] was 36.1 °C.

In the case of GGATGTGAAAACATCC ((((((....)))))), the folding enthalpy in data set [1] was -38.3 kcal/mol. Besides, the Tm in data set [2] came to 58.5 °C.

For GGATGTGCGAAAGCATCC (((..(((....)))))), in data set [1], the folding enthalpy is -17.6 kcal/mol. For the same sequence, in data set [2], the Tm stood at 45.8 °C.

In the case of GGATGTGGAAACATATCC ((((.((....)).)))), in data set [1], the folding enthalpy was -28.7 kcal/mol. Besides, in data set [2], the Tm amounted to 44.9 °C.

With GGATTAGGAAACTAATTC (.(((((....))))).), the folding enthalpy in data set [1] is -25.2 kcal/mol. In data set [2], the Tm amounted to 33.9 °C.

Take GGATTCCGAAAGGATTCC (((.(((....))).))): in data set [1], the folding enthalpy was -35.8 kcal/mol. In data set [2], the Tm is 49.7 °C.

As to GGATTCGGAAACAAATCC (((((.(....).))))), the folding enthalpy in data set [1] was -22.9 kcal/mol. For the same sequence, the Tm in data set [2] was determined as 35.8 °C.

GGATTCGGAAACGAATTC (.(((((....))))).): in data set [1], the folding enthalpy was -33.2 kcal/mol. In addition, the Tm in data set [2] was 47.7 °C.

In the case of GGATTCTCGAAAGAGTCC (((..(((....)))))), the folding enthalpy in data set [1] was -22.7 kcal/mol. For the same sequence, the Tm in data set [2] was 33.5 °C.

On to GGATTGCGAAAGCACTCC (((.(((....))).))), for which, in data set [1], the folding enthalpy is -34.9 kcal/mol. Besides, in data set [2], the Tm came out at 49.4 °C.

As to GGATTGGGAAACCAACCC ((.((((....)))).)), the folding enthalpy in data set [1] is -31.5 kcal/mol. The Tm in data set [2] turned out to be 41.2 °C.

For GGATTGGGAAACCGATCC ((((.((....)).)))), the folding enthalpy in data set [1] is -40.7 kcal/mol. Moreover, the Tm in data set [2] was 51 °C.

Take GGATTGGGAAACCGATTC (.((.((....)).)).): in data set [1], the folding enthalpy is -19.9 kcal/mol. The Tm in data set [2] was 31.6 °C.

Take GGATTTGAAAAAATCC ((((((....)))))): the folding enthalpy in data set [1] was -34.7 kcal/mol. In data set [2], the Tm turned out to be 49.6 °C.

GGATTTGGAAACAAACCC ((.((((....)))).)): the folding enthalpy in data set [1] is -30.1 kcal/mol. Further, in data set [2], the Tm was 35.6 °C.

Take GGATTTGGAAACAAGTCC (((.(((....))).))): the folding enthalpy in data set [1] was -31.5 kcal/mol. Further, the Tm in data set [2] was found to be 42.7 °C.

As for GGCAAACCGAAAGGTGCC (((..(((....)))))), the folding enthalpy in data set [1] is -39.1 kcal/mol. Also, the Tm in data set [2] is 56 °C.

For GGCAAACGAAAGTTCGCC (((.(((....))).))), the folding enthalpy in data set [1] was -47.9 kcal/mol. Further, the Tm in data set [2] was 53.3 °C.

Regarding GGCAACGAAAGTTGAGCC ((((((....)))..))), the folding enthalpy in data set [1] is -15.3 kcal/mol. Besides, the Tm in data set [2] stood at 45.4 °C.

In the case of GGCAACGAAAGTTGGCC ((((((....))).))), the folding enthalpy in data set [1] was -18.7 kcal/mol. In addition, the Tm in data set [2] was determined as 64 °C.

In the case of GGCAAGACGAAAGTCGCC (((..(((....)))))), in data set [1], the folding enthalpy is -18.9 kcal/mol. Further, in data set [2], the Tm is 54.2 °C.

Regarding GGCAAGCGAAAGCTAGCC (((.(((....))).))), the folding enthalpy in data set [1] is -35.9 kcal/mol. Besides, in data set [2], the Tm was 63.4 °C.

For the sequence GGCAATGCGAAAGCAGCC (((..(((....)))))), in data set [1], the folding enthalpy was -17.7 kcal/mol. In addition, the Tm in data set [2] is 57.6 °C.

Take GGCAATGGAAACATTACC ((.((((....)))).)): the folding enthalpy in data set [1] is -26.7 kcal/mol. Moreover, the Tm in data set [2] stood at 37.3 °C.

For the sequence GGCACACGAAAGTGCGCC (((.(((....))).))), the folding enthalpy in data set [1] was -36.9 kcal/mol. Also, the Tm in data set [2] came to 66.7 °C.

For GGCACAGCGAAAGCTGCC (((..(((....)))))), the folding enthalpy in data set [1] is -12.3 kcal/mol. Moreover, in data set [2], the Tm was determined as 48.3 °C.

Turning to GGCACCGAAAGGTAAGCC ((((((....)))..))), the folding enthalpy in data set [1] is -35 kcal/mol. Moreover, the Tm in data set [2] is 52.6 °C.

On to GGCACCGAAAGGTGCGCC ((((((....)))..))), for which, in data set [1], the folding enthalpy is -6.18 kcal/mol. In addition, the Tm in data set [2] is 66.1 °C.

With GGCACCGAAAGGTGGGCC ((((((....)))..))), the folding enthalpy in data set [1] is -12.5 kcal/mol. Also, in data set [2], the Tm turned out to be 52.6 °C.

GGCACCGAAAGGTTCGCC ((((((....)))..))): the folding enthalpy in data set [1] was -20 kcal/mol. Moreover, the Tm in data set [2] amounted to 47.7 °C.

Take GGCACCGAAAGGTTGCC ((((((....))).))): in data set [1], the folding enthalpy was -30.9 kcal/mol. Besides, the Tm in data set [2] turned out to be 63 °C.

GGCACCTCGAAAGAGGCC (((..(((....)))))): the folding enthalpy in data set [1] was -12.2 kcal/mol. Moreover, the Tm in data set [2] came to 38.2 °C.

As for GGCACGACGAAAGTCGCC (((..(((....)))))), the folding enthalpy in data set [1] is -8.64 kcal/mol. The Tm in data set [2] is 38.4 °C.

With GGCACGGGAAACCGCACC ((..(((....)))..)), the folding enthalpy in data set [1] is -10.3 kcal/mol. In addition, in data set [2], the Tm was found to be 32.4 °C.

GGCACGTCGAAAGACGCC (((..(((....)))))): in data set [1], the folding enthalpy is -11 kcal/mol. Also, the Tm in data set [2] came to 40.7 °C.

On to GGCACTCGAAAGAGGCC (((.(((....)))))), for which, in data set [1], the folding enthalpy is -21.5 kcal/mol. Further, the Tm in data set [2] was found to be 57.8 °C.
